Measurements reported in publication PMC3793015 (Journal of agricultural and food chemistry, 2013).
pIC50: −log10 of the molar value.

Legend:
THP-1 = test: Cytotoxicity of α-MG; format: cell-based, human; settings: read-out: IC50 (cytotoxicity); THP-1, 8 h, 10% FBS delivery
Outline: (§1)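 Cytotoxicity was judged by phase-contrast morphology and MTT reduction to formazan after exposure to increasing compound concentrations. Exposure was 24 h for RAW 264.7, MDM, HepG2 and HT-29, 8 h for PMA-differentiated THP-1, and 4 h for differentiated Caco-2. Delivery was DMSO into 10% FBS medium for RAW 264.7, THP-1 and HepG2; FBS-complexed compound at 10% FBS in RPMI 1640 for MDM; Tween 40 micelles for Caco-2 and HT-29.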

HepG2 = test: Cytotoxicity of α-MG; format: cell-based, human; settings: read-out: IC50 (cytotoxicity); HepG2, 24 h, 10% FBS delivery
Outline: as §1

Caco-2 = test: Cytotoxicity of α-MG; format: cell-based, human; settings: read-out: IC50 (cytotoxicity); Caco-2, 4 h, Tween 40 delivery
Outline: as §1

[1] = test system: TNF-α secretion by MDM cells; test: TNF-α secretion; format: cell-based, human
Outline: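 Primary macrophages came from buffy-coat monocytes (Ficoll, clumping), differentiated 6 days with 50 ng/mL M-CSF (97% pure by CD14/CD11b). Compound was delivered in FBS at 10% FBS in RPMI 1640. Cells were then stimulated with E. coli O111:B4 LPS or left unstimulated. Secreted TNF-α was quantified by ELISA.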

[2] = test system: TNF-α secretion by HepG2 cells; test: TNF-α secretion; format: cell-based, human
Outline: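 HepG2 monolayers, 2 days post-confluence, were pretreated with compound (DMSO stock into 10% FBS medium) and then stimulated with phorbol 12-myristate 13-acetate. Secreted TNF-α was quantified by ELISA in activated and nonactivated cultures.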

[3] = test system: IL-8 secretion by colonic HT-29 cells; test: IL-8 secretion; format: cell-based, human
Outline: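 HT-29 monolayers, 2 days post-confluence, were pretreated with compound delivered in Tween 40 micelles. Activation used LPS from E. coli O111:B4. IL-8 secreted into the medium was quantified by ELISA, in both activated and nonactivated cultures.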

RAW 264.7 cells = test: Cellular uptake and metabolism of α-MG; format: in vitro ADME, murine
Outline: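 RAW 264.7 cells, 2 days post-confluence, received 7.7 μM compound (DMSO stock into 10% FBS medium) for 24 h. LPS-activated cultures had 5 ng/mL LPS for 4 h, then a PBS wash, before compound. Cells and medium were collected together because some cells were nonadherent. Samples were extracted and analysed by RP-HPLC for free and glucuronidated/sulfated xanthones, as % of initial concentration.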

THP-1 cells = test: Cellular uptake and metabolism of α-MG; format: in vitro ADME, human
Outline: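 THP-1 monocytes were differentiated with 100 nM PMA for 48 h, then exposed 24 h to 5.2 μM compound (DMSO stock into 10% FBS medium). Activated cultures were pre-exposed to 5 ng/mL LPS for 4 h and washed with PBS. Spent medium and cells were collected separately, extracted and analysed by RP-HPLC for free and glucuronidated/sulfated xanthones. Amounts are % of initial compound; mean ± SD, n ≥ 5.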

HepG2 cells = test: Cellular uptake and metabolism of α-MG; format: in vitro ADME, human
Outline: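 HepG2 monolayers, 2 days post-confluence, received 9.0 μM compound as a DMSO stock added to 10% FBS medium for 24 h. Activated cultures had 10 ng/mL TNF-α for 4 h and a PBS wash first. Medium and cells were collected separately, extracted and analysed by RP-HPLC for free and glucuronidated/sulfated xanthones. Quantification used retention time, UV spectrum and five-point standard curves, as % of initial amount; mean ± SD, n ≥ 5.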

Caco-2 cells = test: Cellular uptake, metabolism and transport of α-MG on Transwell inserts; format: in vitro ADME, human
Outline: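 Caco-2 cells were differentiated 21–25 days post-confluence on Transwell inserts. Compound (12 μM) in Tween 40 micelles was added apically for 24 h. Activated cultures had 5 ng/mL IL-1β for 4 h, then a PBS wash. Apical medium, basolateral medium and cell monolayer were collected separately and analysed by RP-HPLC for free and conjugated xanthones. Amounts are % of initial compound; mean ± SD, n ≥ 5.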

HT-29 cells = test: Cellular uptake and metabolism of α-MG; format: in vitro ADME, human
Outline: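 HT-29 monolayers, 2 days post-confluence, given 8.5 μM compound in Tween 40 micelles in medium for 24 h. Activated cultures had 800 ng/mL LPS for 4 h, then a PBS wash, before compound. Spent medium and cells were collected separately, extracted and analysed by RP-HPLC, including glucuronide/sulfate conjugates. Xanthones were identified by retention time and UV spectrum and quantified against five-point mangostin standard curves. Results are given as % of initial compound; mean ± SD, n ≥ 5.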

[4] = RAW 264.7, combined medium and cells, 7.7 μM, 24 h
[5] = 24 h after addition of α-MG, control cultures, nd: not detected
[6] = Caco-2 Transwell, 12 μM apical, 24 h

`COc1c(O)cc2oc3cc(O)c(CC=C(C)C)c(O)c3c(=O)c2c1CC=C(C)C` [α-MG, α-mangostin] showed a pIC50 (THP-1) of 4.64, a pIC50 (HepG2) of 4.60 and a pIC50 (Caco-2) of under 4.10. For the same compound, the “TNF-α secretion in absence vs presence of α-MG” value ([1]; 0.7 μM, LPS-treated MDM, p > 0.05, data not shown) was “similar”, the “effect on TNF-α secretion” value ([1]; 0.7 μM, nonactivated MDM, p < 0.05, data not shown) was “increased” and the “increase of LPS-stimulated secretion of TNF-α” value ([1]; MDM, 4.5 μM pretreatment 4 h, LPS 100 ng/mL 10 h) was “more than 50%”. For the same compound, the “effect on basal secretion of TNF-α” value ([1]; nonactivated MDM cultures) was “more than doubled”, the “attenuation of TNF-α secretion” value ([2]; PMA-activated HepG2, 7 μM pretreatment 16 h, PMA 50 ng/mL 4 h) was 22% and the “effect on secretion of TNF-α” value ([2]; nonactivated HepG2 cultures) was “not altered”. The “inhibition of IL-8 chemokine secretion” value ([3]; activated HT-29, 10 μM pretreatment 1 h, LPS 100 ng/mL 16 h) was 30–40%, the “effect on basal secretion of IL-8” value ([3]; nonactivated HT-29 cultures) was “more than doubled” and the “recovery of α-MG” value (RAW 264.7 cells; RAW 264.7, 24 h incubation) was 80 ± 6%. The “ratio of free to conjugated xanthones, activated vs control” value (RAW 264.7 cells; RAW 264.7, LPS treatment, data not shown) was “increased”, the “free α-MG, of initial concentration” value (RAW 264.7 cells; [4]) was 18 ± 3% and the “glucuronidated/sulfated conjugates, of initial concentration” value (RAW 264.7 cells; [4]) was 61 ± 6%. The “xanthone in media, THP-1” value (THP-1 cells; 0 h, amount of α-MG at start) was 33710 ± 161 pmol/dish, the “intracellular profile table, α-MG at 0 h, THP-1” value (THP-1 cells; 0 h, control cultures) was 33710 ± 161 pmol/dish and the “intracellular xanthone, THP-1” value (THP-1 cells; [5]) was 11439 ± 995 pmol/dish. For the same compound, the “intracellular ratio of free to conjugated xanthones, activated vs control” value (“intracellular ratio of free” below) (THP-1 cells; THP-1, 5 ng/mL LPS 4 h before α-MG, 24 h, p < 0.05) was “increased”, the “free xanthones in cells, of initial α-MG” value (THP-1 cells; THP-1, 5.2 μM, 24 h, control) was 20 ± 4% and the “free xanthones in spent medium, of initial α-MG” value (THP-1 cells; THP-1, 5.2 μM, 24 h, control) was 40 ± 1%. For the same compound, the “phase II conjugates in cells, of initial α-MG” value (THP-1 cells; THP-1, 5.2 μM, 24 h, control) was 14 ± 3%, the “recovery of xanthones, of α-MG added” value (THP-1 cells; THP-1, 24 h incubation) was 75 ± 6% and the “xanthone in media, HepG2” value (HepG2 cells; 0 h, amount of α-MG at start) was 17834 ± 115 pmol/dish. The “intracellular profile table, α-MG at 0 h, HepG2” value (HepG2 cells; 0 h, control cultures) was 17834 ± 115 pmol/dish, the “intracellular xanthone, HepG2” value (HepG2 cells; [5]) was 9344 ± 298 pmol/dish and the “intracellular ratio of free” value (HepG2 cells; HepG2, 10 ng/mL TNF-α 4 h before α-MG, 24 h, p < 0.05) was “increased”. The “free xanthones in spent medium, of initial α-MG” value (HepG2 cells; HepG2, 9.0 μM, 24 h, control) was 36 ± 2%, the “free α-MG in cells, of total” value (HepG2 cells; HepG2, 9.0 μM, 24 h, control) was 27 ± 3% and the “glucuronidated/sulfated conjugates of α-MG in cells, of total” value (HepG2 cells; HepG2, 9.0 μM, 24 h, control) was 29 ± 3%. The “recovery of α-MG equivalents added” value (HepG2 cells; HepG2, 24 h) was 91 ± 4%, the “xanthone in media, Caco-2” value (Caco-2 cells; 0 h, amount of α-MG at start) was 20741 ± 261 pmol/dish and the “intracellular profile table, α-MG at 0 h, Caco-2” value (Caco-2 cells; 0 h, control cultures) was 20741 ± 261 pmol/dish. For the same compound, the “intracellular xanthone, Caco-2” value (Caco-2 cells; [5]) was 3000 ± 551 pmol/dish, the “ratio of free to conjugated xanthones in apical medium, activated vs control” value (Caco-2 cells; Caco-2, 5 ng/mL IL-1β, 24 h, p < 0.05) was “increased” and the “recovery of xanthones, of α-MG added” value (Caco-2 cells; Caco-2, 24 h) was “approximately 65%”. For the same compound, the “amount of xanthones and ratio of conjugated to free xanthones transported into basolateral compartment” value (Caco-2 cells; Caco-2, treatment with IL-1β vs control, p < 0.05) was “increased”, the “conjugated xanthones in basolateral medium” value (Caco-2 cells; [6]) was 1.7 ± 0.3% and the “conjugated xanthones in cells” value (Caco-2 cells; [6]) was 10 ± 3%. For the same compound, the “conjugates in apical medium” value (Caco-2 cells; [6]) was 11 ± 2%, the “free xanthones in apical medium” value (Caco-2 cells; [6]) was 35 ± 1% and the “free xanthones in basolateral medium” value (Caco-2 cells; [6]) was 0.8 ± 0.1%. For the same compound, the “free xanthones in cells” value (Caco-2 cells; [6]) was 6 ± 0.6%, the “xanthones in apical medium (total), of initial α-mangostin” value (Caco-2 cells; [6]) was 47 ± 3% and the “xanthones in basolateral medium (total), of initial α-mangostin” value (Caco-2 cells; [6]) was 3 ± 0.3%. The “xanthones in cells (total), of initial α-mangostin” value (Caco-2 cells; [6]) was 16 ± 3%, the “intracellular ratio of free” value (Caco-2 cells; Caco-2 cells, 5 ng/mL IL-1β 4 h before α-MG, 24 h, p < 0.05) was “increased” and the “xanthone in media, HT-29” value (HT-29 cells; 0 h, amount of α-MG at start) was 16517 ± 373. For the same compound, the “intracellular profile table, α-MG at 0 h, HT-29” value (HT-29 cells; 0 h, control cultures) was 16517 ± 373, the “intracellular xanthone, HT-29” value (HT-29 cells; [5]) was 807 ± 178 and the “ratio of free to conjugated xanthones in medium, activated vs control” value (HT-29 cells; HT-29, 800 ng/mL LPS 4 h before α-MG, 24 h, p < 0.05) was “increased”. For the same compound, the “free xanthones in medium, of initial α-MG” value (HT-29 cells; HT-29, 8.5 μM, 24 h, control) was 7 ± 2%, the “nonconjugated xanthones in cells” value (HT-29 cells; HT-29, 8.5 μM, 24 h, control) was “only traces” and the “phase II conjugates in cells, of α-MG added” value (HT-29 cells; HT-29, 8.5 μM, 24 h, control) was 5 ± 1%. For the same compound, the “phase II conjugates in medium, of α-MG added” value (HT-29 cells; HT-29, 8.5 μM, 24 h, control) was 42 ± 3% and the “recovery of α-MG” value (HT-29 cells; HT-29, 24 h incubation) was 54 ± 4%.
